A short description of assay [1]: In vitro inhibition of growth of the human gastrointestinal adenocarcinoma cells HaTu80. Type of assay: functional. Put shortly: (§1)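 Monodispersed growing cells (0.7-1 × 10^5 in 1 mL medium) were added to wells already holding 0–50 μL of drug solution. Drug was dissolved fresh in 0.1 M NaOH and diluted with pH 7.0 phosphate buffer. Cells were incubated 72–96 h at 37 °C in humidified 8% CO₂, trypsinized and counted on a Coulter counter. IC50 was the concentration giving 50% growth inhibition versus untreated controls.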

In the next assay the test system is WiDr. The assay can be described thus: In vitro inhibition of growth of the human gastrointestinal adenocarcinoma cells WIDR. In kind it is functional, cell-based. An outline of the steps: as §1
Another assay concerns SW480. Briefly: In vitro inhibition of growth of the human gastrointestinal adenocarcinoma cells SW480. Type of assay: functional, cell-based. Put shortly: as §1
For another assay, the system named is HT-29. Briefly: In vitro inhibition of growth of the human gastrointestinal adenocarcinoma cells HT-29. Type of assay: functional, cell-based. An outline of the steps: as §1

In the case of `Nc1nc(=O)c2cc(NCc3ccc(C(=O)N[C@H](CCC(=O)O)C(=O)O)cc3)ccc2[nH]1`, the IC50 (in assay [1] (Homo sapiens); with WiDr; in the assay with SW480; in the assay on HT-29) was over 300 µM in each case.
Regarding `Cc1c(NCc2ccc(C(=O)NC(CCC(=O)O)C(=O)O)cc2)ccc2nc(N)nc(O)c12` (centres undefined), the IC50 in assay [1] (Homo sapiens) turned out to be 4 µM; in the assay with WiDr, 4 µM; in the assay with SW480, 10 µM; in the assay with HT-29, 1.1 µM.
As for `Nc1nc(N)c2cc(NCc3ccc(C(=O)NC(CCC(=O)O)C(=O)O)cc3)ccc2n1` (centres undefined), the IC50 worked out at 0.15 µM in assay [1] (Homo sapiens), 0.2 µM in the assay with WiDr, 0.2 µM with SW480 and 0.2 µM with HT-29.
As to `CN(Cc1ccc(C(=O)NC(CCC(=O)O)C(=O)O)cc1)c1ccc2nc(N)nc(O)c2c1` (centres undefined), the IC50 came out at 4.8 µM in assay [1] (Homo sapiens), 6.3 µM with WiDr, 5 µM in the assay on SW480 and 3.2 µM with HT-29.
The corresponding values for `Nc1nc(O)c2cc(N(C=O)Cc3ccc(C(=O)NC(CCC(=O)O)C(=O)O)cc3)ccc2n1` (centres undefined) are 95 µM, 195 µM, 150 µM and 100 µM.
As to `Cc1c(N(C)Cc2ccc(C(=O)NC(CCC(=O)O)C(=O)O)cc2)ccc2nc(N)nc(O)c12` (centres undefined), the IC50 in assay [1] (Homo sapiens) was 3.6 µM; in the assay with WiDr, 4.8 µM; in the assay with SW480 it was 4.8 µM; in the assay with HT-29 it was 2.7 µM.
As for `Nc1nc(=O)c2cc(NCc3ccc(C(=O)NC(CCC(=O)O)C(=O)O)cc3)ccc2[nH]1` (stereo in doubt; form 1), in assay [1], the midpoint of inhibition, the IC50, lay at 4.5 µM.
In the case of `CN(Cc1cnc2nc(N)nc(N)c2n1)c1ccc(C(=O)N[C@@H](CCC(=O)O)C(=O)O)cc1` [METHOTREXATE], the IC50 in assay [1] (Homo sapiens) was determined as 0.009 µM; in the assay on WiDr, 0.025 µM; in the assay on SW480 it was 0.015 µM; with HT-29 it was 0.018 µM.

As a reminder, the IC50 is the point on the concentration scale where inhibition reaches its midpoint.

For the origin of these results see ChEMBL document CHEMBL1122572, “Improved synthesis and antitumor evaluation of 5,8-dideazaisofolic acid and closely related analogues” (J Med Chem, 1984).
